ChEMBL document CHEMBL1123183, “Synthesis and antiviral properties of 5-(2-substituted vinyl)-6-aza-2'-deoxyuridines” (1986)
In brackets after ≈: the same amount, converted by molar mass.

Tests used:
Type in all cases: functional
Settings in all cases: Chlorocebus sabaeus, read-out: ID50 (the source's name)
[1] = test system: Vero; experiment: In vitro antiviral activity against HSV-2(strain 196) in Vero cells
Summary of the method: (§1)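 Plaque reduction in confluent Vero monolayers infected with 30-40 PFU of HSV-1 (strain HFEM) or HSV-2 (strain 196), then 1 h at 37 °C. Overlay of maintenance medium with 0.75% carboxymethylcellulose and a range of compound concentrations, then 2 days at 37 °C. Cells fixed and stained, plaques counted. ID50 is the concentration giving 50% plaque inhibition.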

[2] = test system: Vero; experiment: In vitro antiviral activity against HSV-1(strain HFEM) in Vero cells; summary of the method: as §1
[3] = test system: Vero; experiment: Cytotoxicity was measured by determining the incorporation of [methyl-3H]thymidine into DNA of Vero cells
Summary of the method: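 Subconfluent Vero monolayers overlaid with maintenance medium holding 1 μCi/mL [methyl-3H]thymidine plus a range of nucleoside concentrations. Incubated 18 h at 37 °C. DNA synthesis read as label in acid-precipitable material. ID50 is the concentration giving 50% reduction of thymidine incorporation.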

O=c1[nH]c(=O)n(C2C[C@@H](O)[C@@H](CO)O2)nc1-c1ccoc1 (stereo partly drawn)
IC50 [1]: 39 µg/mL (≈ 132 µM) | IC50 [2]: 42 µg/mL (≈ 142 µM) | IC50 [3]: 45 µg/mL (≈ 152 µM)

O=c1[nH]c(=O)n(C2C[C@@H](O)[C@@H](CO)O2)nc1C=C(Br)Br (stereo partly drawn)
IC50 [1]: 100 µg/mL (≈ 242 µM) | IC50 [2]: 100 µg/mL (≈ 242 µM) | IC50 [3]: > 500 µg/mL

COC(=O)/C=C/c1nn(C2C[C@@H](O)[C@@H](CO)O2)c(=O)[nH]c1=O (stereo partly drawn)
IC50 [2]: > 500 µg/mL | IC50 [3]: > 500 µg/mL

O=c1[nH]c(=O)n(C2C[C@@H](O)[C@@H](CO)O2)nc1CC(F)(F)F (stereo partly drawn)
IC50 [1]: > 250 µg/mL | IC50 [2]: > 250 µg/mL | IC50 [3]: > 500 µg/mL

CS/C=C/c1nn(C2C[C@@H](O)[C@@H](CO)O2)c(=O)[nH]c1=O (stereo partly drawn)
IC50 [1]: > 250 µg/mL | IC50 [2]: > 250 µg/mL | IC50 [3]: 420 µg/mL (≈ 1390 µM)

O=C(O)/C=C/c1nn(C2C[C@@H](O)[C@@H](CO)O2)c(=O)[nH]c1=O (stereo partly drawn)
IC50 [2]: > 250 µg/mL | IC50 [3]: > 500 µg/mL

O=c1[nH]c(=O)n(C2C[C@@H](O)[C@@H](CO)O2)nc1/C=C/Cl (stereo partly drawn)
IC50 [1]: 215 µg/mL (≈ 742 µM) | IC50 [2]: 20 µg/mL (≈ 69 µM) | IC50 [3]: > 500 µg/mL

O=c1[nH]c(=O)n(C2C[C@@H](O)[C@@H](CO)O2)nc1/C=C/Br (stereo partly drawn)
IC50 [1]: 190 µg/mL (≈ 569 µM) | IC50 [2]: 8 µg/mL (≈ 23.9 µM) | IC50 [3]: 355 µg/mL (≈ 1060 µM)

O=Cc1nn(C2C[C@@H](O)[C@@H](CO)O2)c(=O)[nH]c1=O (stereo partly drawn)
IC50 [2]: > 500 µg/mL | IC50 [3]: 180 µg/mL (≈ 700 µM)

COC(F)(F)Cc1nn(C2C[C@@H](O)[C@@H](CO)O2)c(=O)[nH]c1=O (stereo partly drawn)
IC50 [1]: > 250 µg/mL | IC50 [2]: 82 µg/mL (≈ 254 µM) | IC50 [3]: > 500 µg/mL

O=c1[nH]c(=O)n(C2C[C@@H](O)[C@@H](CO)O2)nc1/C=C(\F)Br (stereo partly drawn)
IC50 [1]: > 250 µg/mL | IC50 [2]: > 250 µg/mL | IC50 [3]: > 500 µg/mL

O=c1[nH]c(=O)n([C@H]2C[C@H](O)[C@@H](CO)O2)cc1/C=C/Br [BRIVUDINE]
IC50 [1]: 1.6 µg/mL (≈ 4.8 µM) | IC50 [2]: 0.015 µg/mL (≈ 0.045 µM) | IC50 [3]: 50 µg/mL (≈ 150 µM)
